Test results taken from ChEMBL document CHEMBL4842371 (J Med Chem, 2021).

Assays:
CYP2D6 = CYP2D6 (Homo sapiens, UniProt P10635); test: Inhibition of CYP2D6 (unknown origin) at 10 uM relative to control; assay type: ADME
In short: (§1)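 CYP isoenzyme inhibition is measured at 10 μM compound. Result is given as % inhibition.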

CYP2C9 = CYP2C9 (Homo sapiens, UniProt P11712); test: Inhibition of CYP2C9 (unknown origin) at 10 uM relative to control; assay type: ADME; in short: as §1
[1] = target: T1, 5-hydroxytryptamine receptor 3A (Cavia porcellus) (UniProt O70212); conditions: Ileum, filed as antagonist
T1 sequence (whole entry): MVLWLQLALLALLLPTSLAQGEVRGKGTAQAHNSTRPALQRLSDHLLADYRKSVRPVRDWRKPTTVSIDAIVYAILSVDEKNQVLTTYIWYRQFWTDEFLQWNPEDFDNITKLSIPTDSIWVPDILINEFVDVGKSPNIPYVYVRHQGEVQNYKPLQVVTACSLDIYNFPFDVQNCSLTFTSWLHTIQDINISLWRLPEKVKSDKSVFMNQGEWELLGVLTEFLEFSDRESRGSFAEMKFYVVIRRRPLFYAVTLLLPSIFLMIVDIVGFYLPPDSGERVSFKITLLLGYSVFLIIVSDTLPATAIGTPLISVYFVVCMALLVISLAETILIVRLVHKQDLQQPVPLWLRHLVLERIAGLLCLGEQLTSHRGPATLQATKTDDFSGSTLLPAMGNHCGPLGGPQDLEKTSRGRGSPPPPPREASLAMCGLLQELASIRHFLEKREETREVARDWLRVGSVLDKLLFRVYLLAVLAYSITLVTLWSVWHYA

Sequence of CYP2D6 (P10635 whole entry): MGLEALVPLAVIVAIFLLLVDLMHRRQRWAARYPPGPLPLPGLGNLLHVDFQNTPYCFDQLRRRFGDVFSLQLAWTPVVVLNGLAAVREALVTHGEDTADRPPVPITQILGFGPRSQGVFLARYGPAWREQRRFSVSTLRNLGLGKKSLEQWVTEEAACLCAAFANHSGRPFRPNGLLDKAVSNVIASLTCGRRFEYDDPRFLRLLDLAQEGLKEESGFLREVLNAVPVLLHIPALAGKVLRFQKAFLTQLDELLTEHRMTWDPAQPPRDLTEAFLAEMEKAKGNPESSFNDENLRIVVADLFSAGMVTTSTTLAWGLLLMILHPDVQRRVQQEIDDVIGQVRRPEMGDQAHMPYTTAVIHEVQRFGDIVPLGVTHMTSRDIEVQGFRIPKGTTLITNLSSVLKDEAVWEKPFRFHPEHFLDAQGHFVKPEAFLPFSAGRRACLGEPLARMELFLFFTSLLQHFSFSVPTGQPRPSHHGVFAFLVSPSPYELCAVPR
Sequence of CYP2C9 (P11712 whole entry): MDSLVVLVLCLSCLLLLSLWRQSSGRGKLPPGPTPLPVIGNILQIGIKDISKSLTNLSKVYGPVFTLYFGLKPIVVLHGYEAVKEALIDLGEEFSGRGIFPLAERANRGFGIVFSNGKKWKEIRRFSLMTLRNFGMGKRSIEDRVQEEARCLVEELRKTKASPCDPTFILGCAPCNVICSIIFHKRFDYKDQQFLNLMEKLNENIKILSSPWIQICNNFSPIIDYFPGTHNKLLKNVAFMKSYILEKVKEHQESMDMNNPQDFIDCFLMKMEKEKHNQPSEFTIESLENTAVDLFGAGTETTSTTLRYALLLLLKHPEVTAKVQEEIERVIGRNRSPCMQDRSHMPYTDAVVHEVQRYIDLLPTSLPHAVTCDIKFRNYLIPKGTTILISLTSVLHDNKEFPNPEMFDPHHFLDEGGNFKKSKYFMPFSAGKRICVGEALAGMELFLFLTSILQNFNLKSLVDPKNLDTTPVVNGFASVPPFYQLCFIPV

Row | inhibition at 10 µM (CYP2D6) [%] | inhibition at 10 µM (CYP2C9) [%] | pD2 [1] | SMILES
1 | < 25 | < 25 | – | O=S(=O)(c1cccc(F)c1)n1ccc2c(N3CCNCC3)nc3ccccc3c21
2 | – | – | 6.43 | Cc1nccn1CC1CCc2c(c3ccccc3n2C)C1=O (stereo not drawn)
